# Published values gathered from unrelated publications.
# Lines come from different studies, so protocols differ.
# CSF1R autoinhibited: Macrophage colony-stimulating factor 1 receptor, autoinhibited (CSF1R, Homo sapiens, UniProt P07333)
# CSF1R: Macrophage colony-stimulating factor 1 receptor (CSF1R, Homo sapiens, UniProt P07333)
SMILES,target,test,conditions,remaining binding
O=C(NCCCN1CCOCC1)c1ccc(Nc2ncc(Cl)c(-c3ccc(Cl)s3)n2)cc1,CSF1R autoinhibited,"binding, competition with immobilised ligand",1 µM,42%
Nc1ncc2c(n1)-c1c([nH]c3ccc(C#CC4CC4)cc13)CCCC2,CSF1R autoinhibited,"binding, competition with immobilised ligand",1 µM,85%
Cc1cnn2ncc(-c3ccnc(N(C)C)n3)c2c1,CSF1R,binding,1 µM,100%
CN(C(=O)c1ccccc1)c1cc(N(C)c2ccc3c(c2)CCc2ccc(C(=O)NCCN4CCOCC4)cc2C3=O)ccc1F,CSF1R,"cell-free assay, competition with immobilised ligand",1 µM,98%
C=CC(=O)N1CCC(C(=O)NCC(=O)N2CCN(c3nc(-c4cnc(N)nc4C(F)F)nc(N4CCOCC4)n3)CC2)CC1,CSF1R,"binding, competition with immobilised ligand",1 µM,77%
O=C(N1CCS(=O)(=O)CC1)N1C[C@H](c2ccc(OC(F)(F)F)cc2)C[C@H](c2nc(C3CC3)no2)C1,CSF1R,"cell-free assay, competition with immobilised ligand",1 µM,100%
CN(C)c1ncc(F)c(-c2cnn3ncccc23)n1,CSF1R,binding,1 µM,91%
CC(C)(C)c1ccc(-c2nc(CBr)nn2-c2cccc(O)c2)cc1,CSF1R,"cell-free assay, competition with immobilised ligand",10 µM,98%
O=C(NCCCN1CCOCC1)c1ccc(Nc2nccc(-c3cc4ccccc4s3)n2)cc1,CSF1R autoinhibited,"binding, competition with immobilised ligand",1 µM,83%
c1cncc(-c2cccc(Nc3nccc(NC4CCCCC4)n3)c2)c1,CSF1R autoinhibited,"binding, competition with immobilised ligand",10 µM,0%
O=C(O)[C@H]1[C@H](Cn2nnc3ccccc3c2=O)CC[C@@H]1C(=O)c1ccc(OCCC2CCOCC2)cc1,CSF1R autoinhibited,"cell-free assay, competition with immobilised ligand",1 µM,100%
F[C@@H]1CCN(c2nccc(-c3cnn4ncccc34)n2)C1,CSF1R autoinhibited,binding,1 µM,81%
CCS(=O)(=O)c1cc2cc(C[C@@](O)(CC(C)(C)c3ccc(F)cc3C(N)=O)C(F)(F)F)[nH]c2cn1,CSF1R autoinhibited,"cell-free assay, competition with immobilised ligand",1 µM,94%
N[C@H]1CCN(c2nccc(-c3cnn4ncccc34)n2)C1,CSF1R,binding,1 µM,100%
C[C@@H]1CN(c2cc(-c3nn(C)c4ccc(OC5(C)CC5)cc34)ncn2)C[C@H](C)O1,CSF1R autoinhibited,"cell-free assay, competition with immobilised ligand",1 µM,55%
CC1CCCN1c1nccc(-c2cnn3ncccc23)n1 (stereo not shown),CSF1R,binding,1 µM,100%
COc1cnc(Nc2cccc(S(N)(=O)=O)c2)nc1N1CCN(c2ccccc2)C(=O)C1,CSF1R autoinhibited,"binding, competition with immobilised ligand",1 µM,87%
O=C(Nc1c[nH]nc1C(=O)NC1CCNCC1)c1cc(F)cc(F)c1,CSF1R autoinhibited,"binding, competition with immobilised ligand",1 µM,90%
CC(=O)N1CCC(c2ccc(C(=O)NC3=NCCN3)cc2C(F)(F)F)CC1,CSF1R,"cell-free assay, competition with immobilised ligand",1 µM,100%
